{"source": "paper PMC3644855", "about": "(Nuclear medicine and biology, 2009)", "key": {"5-HT1A receptor": {"target": "T1, 5-HT1A receptor (Rattus norvegicus, UniProt P19327)", "T1 sequence (P19327 1-422)": "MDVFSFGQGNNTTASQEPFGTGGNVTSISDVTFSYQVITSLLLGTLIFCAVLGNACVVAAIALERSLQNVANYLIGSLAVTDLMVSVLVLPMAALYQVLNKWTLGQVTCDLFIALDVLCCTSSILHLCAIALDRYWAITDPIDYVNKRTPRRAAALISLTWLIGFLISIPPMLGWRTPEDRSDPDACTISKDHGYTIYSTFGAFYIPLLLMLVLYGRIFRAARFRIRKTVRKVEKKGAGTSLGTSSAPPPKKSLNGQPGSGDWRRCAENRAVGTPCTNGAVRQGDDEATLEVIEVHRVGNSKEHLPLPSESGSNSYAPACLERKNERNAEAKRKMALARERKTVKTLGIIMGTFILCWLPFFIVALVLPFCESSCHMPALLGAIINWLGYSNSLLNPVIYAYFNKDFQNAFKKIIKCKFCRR", "experiment": "Brain tissue specific binding ratio [", "type": "in vivo", "conditions": "rat i.v., Radioactivity", "method_in_brief": "(§1)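 Awake male Sprague-Dawley rats (220–260 g, 3 per group) got i.v. 0.5–1 mCi 18F-labelled test compound in 100 μL, containing 1, 11 or 18 nmol unlabelled compound. Killed 5 or 30 min later. Caudate, thalamus, hippocampus, brain stem, cerebellum, cortex and plasma (0.05–0.4 g) weighed and radioactivity-counted. Uptake given as DUR = %ID/g × body weight/100.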"}, "[1]": {"type": "in vivo", "conditions": "rat i.v., Radioactivity", "method_in_brief": "as §1"}}, "note": "“And” between values parts separate entries of the source, which are not always exact repeats. Equal entries are not always repeated. Where two headings read alike, the source gives them in different places.", "data": [{"smiles": "COc1ccccc1N1CCN(CCN(C(=O)c2ccc(F)cc2)c2ncccn2)CC1", "note": "[[^18F]FPWAY, 4-Fluoro-N-{2-[4-(2-methoxyphenyl)-1-piperazinyl]ethyl}-N-(2-pyrimidinyl)benzamide]", "values": [{"measurement": "Specific binding ratio [(DURtissue/DURCb)−1] Hippocampus", "setting": "5-HT1A receptor; 1 nmol, 5 min", "value": "1.95±0.45"}, {"measurement": "Specific binding ratio [(DURtissue/DURCb)−1] brain stem", "setting": "5-HT1A receptor; 1 nmol, 5 min", "value": "0.63±0.08"}, {"measurement": "Specific binding ratio [(DURtissue/DURCb)−1] caudate", "setting": "5-HT1A receptor; 1 nmol, 5 min", "value": "0.38±0.06"}, {"measurement": "Specific binding ratio [(DURtissue/DURCb)−1] cortex", "setting": "5-HT1A receptor; 1 nmol, 5 min", "value": "1.41±0.13"}, {"measurement": "Specific binding ratio [(DURtissue/DURCb)−1] thalamus", "setting": "5-HT1A receptor; 1 nmol, 5 min", "value": "0.64±0.04"}, {"measurement": "Specific binding ratio [(DURtissue/DURCb)−1] Hippocampus", "setting": "5-HT1A receptor; 1 nmol, 30 min", "value": "5.38±0.23"}, {"measurement": "Specific binding ratio [(DURtissue/DURCb)−1] brain stem", "setting": "5-HT1A receptor; 1 nmol, 30 min", "value": "1.12±0.06"}, {"measurement": "Specific binding ratio [(DURtissue/DURCb)−1] caudate", "setting": "5-HT1A receptor; 1 nmol, 30 min", "value": "0.53±0.17"}, {"measurement": "Specific binding ratio [(DURtissue/DURCb)−1] cortex", "setting": "5-HT1A receptor; 1 nmol, 30 min", "value": "2.04±0.18"}, {"measurement": "Specific binding ratio [(DURtissue/DURCb)−1] thalamus", "setting": "5-HT1A receptor; 1 nmol, 30 min", "value": "1.29±0.13"}, {"measurement": "Specific binding ratio [(DURtissue/DURCb)−1] Hippocampus", "setting": "5-HT1A receptor; 11 nmol, 30 min", "value": "2.72±0.37"}, {"measurement": "Specific binding ratio [(DURtissue/DURCb)−1] brain stem", "setting": "5-HT1A receptor; 11 nmol, 30 min", "value": "0.68±0.14"}, {"measurement": "Specific binding ratio [(DURtissue/DURCb)−1] caudate", "setting": "5-HT1A receptor; 11 nmol, 30 min", "value": "0.33±0.06"}, {"measurement": "Specific binding ratio [(DURtissue/DURCb)−1] cortex", "setting": "5-HT1A receptor; 11 nmol, 30 min", "value": "1.26±0.11"}, {"measurement": "Specific binding ratio [(DURtissue/DURCb)−1] thalamus", "setting": "5-HT1A receptor; 11 nmol, 30 min", "value": "0.70±0.12"}, {"measurement": "Specific binding ratio [(DURtissue/DURCb)−1] Hippocampus", "setting": "5-HT1A receptor; 18 nmol, 30 min", "value": "2.57±0.21"}, {"measurement": "Specific binding ratio [(DURtissue/DURCb)−1] brain stem", "setting": "5-HT1A receptor; 18 nmol, 30 min", "value": "0.85±0.26"}, {"measurement": "Specific binding ratio [(DURtissue/DURCb)−1] caudate", "setting": "5-HT1A receptor; 18 nmol, 30 min", "value": "0.63±0.34"}, {"measurement": "Specific binding ratio [(DURtissue/DURCb)−1] cortex", "setting": "5-HT1A receptor; 18 nmol, 30 min", "value": "1.81±0.83"}, {"measurement": "Specific binding ratio [(DURtissue/DURCb)−1] thalamus", "setting": "5-HT1A receptor; 18 nmol, 30 min", "value": "0.90±0.13"}, {"measurement": "DUR Hippocampus", "setting": "[1]; 1 nmol, 5 min", "value": "4.50 %ID/g * body weight/100 and 4.50±0.41 %ID/g * body weight/100"}, {"measurement": "DUR brain stem", "setting": "[1]; 1 nmol, 5 min", "value": "2.53±0.48", "unit": "%ID/g * body weight/100"}, {"measurement": "DUR caudate", "setting": "[1]; 1 nmol, 5 min", "value": "2.14±0.27", "unit": "%ID/g * body weight/100"}, {"measurement": "DUR cerebellum", "setting": "[1]; 1 nmol, 5 min", "value": "1.55±0.24", "unit": "%ID/g * body weight/100"}, {"measurement": "DUR cortex", "setting": "[1]; 1 nmol, 5 min", "value": "3.75±0.74", "unit": "%ID/g * body weight/100"}, {"measurement": "DUR thalamus", "setting": "[1]; 1 nmol, 5 min", "value": "2.54±0.43", "unit": "%ID/g * body weight/100"}, {"measurement": "DUR Hippocampus", "setting": "[1]; 1 nmol, 30 min", "value": "2.34±0.22", "unit": "%ID/g * body weight/100"}, {"measurement": "DUR brain stem", "setting": "[1]; 1 nmol, 30 min", "value": "0.78±0.08", "unit": "%ID/g * body weight/100"}, {"measurement": "DUR caudate", "setting": "[1]; 1 nmol, 30 min", "value": "0.56±0.01", "unit": "%ID/g * body weight/100"}, {"measurement": "DUR cerebellum", "setting": "[1]; 1 nmol, 30 min", "value": "0.36±0.05", "unit": "%ID/g * body weight/100"}, {"measurement": "DUR cortex", "setting": "[1]; 1 nmol, 30 min", "value": "1.12±0.18", "unit": "%ID/g * body weight/100"}, {"measurement": "DUR thalamus", "setting": "[1]; 1 nmol, 30 min", "value": "0.84±0.06", "unit": "%ID/g * body weight/100"}, {"measurement": "DUR Hippocampus", "setting": "[1]; 11 nmol, 30 min", "value": "0.83±0.03", "unit": "%ID/g * body weight/100"}, {"measurement": "DUR brain stem", "setting": "[1]; 11 nmol, 30 min", "value": "0.37±0.05", "unit": "%ID/g * body weight/100"}, {"measurement": "DUR caudate", "setting": "[1]; 11 nmol, 30 min", "value": "0.30±0.02", "unit": "%ID/g * body weight/100"}, {"measurement": "DUR cerebellum", "setting": "[1]; 11 nmol, 30 min", "value": "0.22±0.02", "unit": "%ID/g * body weight/100"}, {"measurement": "DUR cortex", "setting": "[1]; 11 nmol, 30 min", "value": "0.50±0.04", "unit": "%ID/g * body weight/100"}, {"measurement": "DUR thalamus", "setting": "[1]; 11 nmol, 30 min", "value": "0.38±0.02", "unit": "%ID/g * body weight/100"}, {"measurement": "DUR Hippocampus", "setting": "[1]; 18 nmol, 30 min", "value": "0.53±0.02", "unit": "%ID/g * body weight/100"}, {"measurement": "DUR brain stem", "setting": "[1]; 18 nmol, 30 min", "value": "0.27±0.03", "unit": "%ID/g * body weight/100"}, {"measurement": "DUR caudate", "setting": "[1]; 18 nmol, 30 min", "value": "0.24±0.04", "unit": "%ID/g * body weight/100"}, {"measurement": "DUR cerebellum", "setting": "[1]; 18 nmol, 30 min", "value": "0.15±0.01", "unit": "%ID/g * body weight/100"}, {"measurement": "DUR cortex", "setting": "[1]; 18 nmol, 30 min", "value": "0.41±0.13", "unit": "%ID/g * body weight/100"}, {"measurement": "DUR thalamus", "setting": "[1]; 18 nmol, 30 min", "value": "0.28±0.02", "unit": "%ID/g * body weight/100"}]}]}
